From ChEMBL document CHEMBL2010794, “Discovery of nor-seco himbacine analogs as thrombin receptor antagonists” (Bioorg Med Chem Lett, 2012)
Each block holds one compound with its values, some of them ahead of it. Calls of active or inactive are those of the source. No cut-off for these calls is given here.

What was measured:
[1] = biological target: T1, Proteinase-activated receptor 1 (Homo sapiens, UniProt P25116); test: Displacement of [3H]haTRAP from human PAR1 after 1 hr by TopCount scintillation counting; conditions: read-out: IC50
T1 sequence (P25116 whole entry): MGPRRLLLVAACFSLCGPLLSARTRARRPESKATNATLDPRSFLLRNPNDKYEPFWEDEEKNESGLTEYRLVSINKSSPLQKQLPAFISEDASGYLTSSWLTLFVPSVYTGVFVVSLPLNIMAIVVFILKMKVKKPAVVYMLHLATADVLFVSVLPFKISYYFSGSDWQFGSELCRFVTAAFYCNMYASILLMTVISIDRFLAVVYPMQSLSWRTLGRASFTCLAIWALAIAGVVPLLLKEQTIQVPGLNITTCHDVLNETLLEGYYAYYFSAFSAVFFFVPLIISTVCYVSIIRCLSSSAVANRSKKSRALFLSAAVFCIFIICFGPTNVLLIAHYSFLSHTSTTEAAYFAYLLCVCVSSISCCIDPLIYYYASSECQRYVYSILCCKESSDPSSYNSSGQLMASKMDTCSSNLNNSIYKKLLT
Procedure, shortened: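 PAR-1 receptors isolated from human platelets; competition binding against [³H]haTRAP radioligand; values expressed as IC₅₀ (nM).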

[2] = AUC (0 to 24 hrs) in cynomolgus monkey at 1 mg/kg, po and 1 mg/kg, iv; assay type: ADME, organism-based, Macaca fascicularis; conditions: plasma
Procedure, shortened: (§1)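 Full cynomolgus PK study: 1 mg/kg oral in 0.4% methylcellulose and 1 mg/kg intravenous in 20% HPBCD; AUC, oral Cmax, Tmax, half-life, Vd(ss) and clearance derived from plasma concentrations.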

[3] = Volume of distribution at steady state in cynomolgus monkey at 1 mg/kg, po and 1 mg/kg, iv; assay type: ADME, organism-based, Macaca fascicularis; conditions: in vivo, read-out: Vdss; procedure, shortened: as §1
Cynomolgus monkey [4] = test: Ex-vivo inhibition of PAR1 in cynomolgus monkey assessed as inhibition of haTRAP-induced platelet aggregation at 1 mg/kg, po at 24 hrs by aggregometry; assay type: functional; conditions: Macaca fascicularis
Procedure, shortened: (§2)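 Cynomolgus monkeys dosed orally in 20% PEG-HPBCD (hydrochloride salt for the 7a-hydroxy series); blood sampled at various times up to 24 h; haTRAP added to whole blood at 1 µM to trigger aggregation, measured by aggregometer; result given as % reduction in haTRAP-induced aggregation at the stated dose and time.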

[5] = Cmax in cynomolgus monkey at 1 mg/kg, po; assay type: ADME, organism-based, Macaca fascicularis; design: dose 1 mg/kg, route oral; conditions: in vivo; procedure, shortened: as §1
[6] = Clearance in cynomolgus monkey at 1 mg/kg, po and 1 mg/kg, iv; assay type: ADME, organism-based, Macaca fascicularis; conditions: in vivo; procedure, shortened: as §1
[7] = Oral bioavailability in cynomolgus monkey at 1 mg/kg; assay type: ADME, organism-based, Macaca fascicularis; conditions: in vivo; procedure, shortened: as §1
[8] = Tmax in cynomolgus monkey at 1 mg/kg, po and 1 mg/kg, iv; assay type: ADME, organism-based, Macaca fascicularis; conditions: in vivo; procedure, shortened: as §1
[9] = Half life in cynomolgus monkey at 1 mg/kg, po and 1 mg/kg, iv; assay type: ADME, organism-based, Macaca fascicularis; conditions: in vivo; procedure, shortened: as §1
[10] = AUC (0 to 24 hrs) in cynomolgus monkey plasma at 1 mg/kg, po; assay type: ADME, organism-based, Macaca fascicularis; design: time < 24 hr, dose 1 mg/kg, route oral
[11] = AUC (0 to 6 hrs) in rat at 10 mg/kg, po; assay type: ADME, organism-based; design: time < 6 hr, dose 10 mg/kg, route oral; conditions: plasma
Procedure, shortened: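 Rats given a single 10 mg/kg oral dose in 0.4% methylcellulose; plasma levels followed up to 6 h; AUC from 0 to 6 h reported in ng h/mL.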

Liver microsomes = test: Prodrug activation in rat liver microsomes assessed as (3R,3aR,4S,5R,6S,7aS)-5-ethyl-4-((E)-2-(5-(3-fluorophenyl)pyridin-2-yl)vinyl)-7a-hydroxy-3,6-dimethylhexahydroisobenzofuran-1(3H)-one formation; design: species or system Microsome
[12] = AUC (0 to 24 hrs) in cynomolgus monkey plasma at 3 mg/kg, po; assay type: ADME, organism-based, Macaca fascicularis; design: time < 24 hr, dose 3 mg/kg, route oral
Cynomolgus monkey [13] = test: Cmax in cynomolgus monkey plasma assessed as M+16 hydroxy metabolite at 3 mg/kg, po; assay type: ADME, organism-based, Macaca fascicularis; design: dose 3 mg/kg, route oral; conditions: in vivo
Cynomolgus monkey [14] = test: AUC (0 to 24 hrs) in cynomolgus monkey plasma assessed as M+16 hydroxy metabolite at 3 mg/kg, po; assay type: ADME, organism-based, Macaca fascicularis; design: time < 24 hr, dose 3 mg/kg, route oral; conditions: in vivo
[15] = Cmax in cynomolgus monkey plasma at 3 mg/kg, po; assay type: ADME, organism-based, Macaca fascicularis; design: dose 3 mg/kg, route oral
Cynomolgus monkey [16] = test: Ex-vivo inhibition of PAR1 in cynomolgus monkey assessed as inhibition of haTRAP-induced platelet aggregation at 3 mg/kg, po at 24 hrs by aggregometry; assay type: functional; conditions: Macaca fascicularis; procedure, shortened: as §2
Cynomolgus monkey [17] = test: Ex-vivo inhibition of PAR1 in cynomolgus monkey assessed as inhibition of haTRAP-induced platelet aggregation at 3 mg/kg, po at 6 hrs by aggregometry; assay type: functional; conditions: Macaca fascicularis; procedure, shortened: as §2
[18] = AUC (0 to 24 hrs) in cynomolgus monkey at 1 mg/kg, po; assay type: ADME, organism-based, Macaca fascicularis; design: time < 24 hr, dose 1 mg/kg, route oral; conditions: plasma
Cynomolgus monkey [19] = test: Ex-vivo inhibition of PAR1 in cynomolgus monkey assessed as inhibition of haTRAP-induced platelet aggregation at 1 mg/kg, po up to 6 hrs by aggregometry; assay type: functional, organism-based; design: dose 1 mg/kg; conditions: Macaca fascicularis; procedure, shortened: as §2

- IC50 [1]: 20 nM
SMILES: CC[C@H]1[C@H](/C=C/c2ccc(-c3ccccc3C)cn2)[C@@H]2[C@@H](C)OC(=O)[C@@H]2C[C@@H]1C

- AUC(0-t) [2]: 3980 ng·h/mL
- Vd [3]: 1.5 L/kg
- Cmax [5]: 397 ng/mL
- clearance [6]: 3.3 mL/min/kg
- bioavailability [7]: 78%
- Tmax [8]: 1 h
- half-life [9]: 10.7 h
- AUC(0-t) at 24 h [10]: 3820 ng·h/mL
SMILES: CC[C@H]1[C@H](/C=C/c2ccc(-c3ccccc3)cn2)[C@@H]2[C@@H](C)OC(=O)[C@]2(O)C[C@@H]1C.Cl
- inhibition in vivo at 1 mg/kg (Cynomolgus monkey [4]): 65%

- IC50 [1]: 21 nM
SMILES: CC[C@H]1[C@H](/C=C/c2ccc(-c3cccc(C#N)c3)cn2)[C@@H]2[C@@H](C)OC(=O)[C@@H]2C[C@@H]1C

- AUC(0-t) at 6 h [11]: 3300 ng·h/mL
- IC50 [1]: 6.4 nM
SMILES: CC[C@H]1[C@H](/C=C/c2ccc(-c3ccccc3)cn2)[C@@H]2[C@@H](C)OC(=O)[C@]2(O)C[C@@H]1C

- Drug metabolism (Liver microsomes): Active
- AUC(0-t) at 24 h [12]: 451 ng·h/mL
- Cmax (Cynomolgus monkey [13]): 98 ng/mL
- AUC (Cynomolgus monkey [14]): 1400 ng·h/mL
- Cmax [15]: 62 ng/mL
- AUC(0-t) at 6 h [11]: 230 ng·h/mL
- IC50 [1]: 15 nM
SMILES: CC[C@H]1[C@H](/C=C/c2ccc(-c3cccc(F)c3)cn2)[C@@H]2[C@@H](C)OC(=O)[C@@H]2C[C@@H]1C
- inhibition in vivo at 1 mg/kg (Cynomolgus monkey [4]): 69%
- inhibition in vivo at 3 mg/kg (Cynomolgus monkey [16]): 100%

- AUC(0-t) at 24 h [12]: 4110 ng·h/mL
SMILES: CC[C@H]1[C@H](/C=C/c2ccc(-c3ccoc3)cn2)[C@@H]2[C@@H](C)OC(=O)[C@]2(O)C[C@@H]1C.Cl
- inhibition in vivo at 3 mg/kg (Cynomolgus monkey [16]): 35%

- IC50 [1]: 28 nM
SMILES: CC[C@H]1[C@H](/C=C/c2ccc(-c3cccc(Cl)c3)cn2)[C@@H]2[C@@H](C)OC(=O)[C@@H]2C[C@@H]1C

- IC50 [1]: 25 nM
SMILES: CC[C@H]1[C@H](/C=C/c2ccc(-c3ccccc3Cl)cn2)[C@@H]2[C@@H](C)OC(=O)[C@@H]2C[C@@H]1C

- AUC(0-t) at 24 h [12]: 573 ng·h/mL
- AUC (Cynomolgus monkey [14]): 813 ng·h/mL
- AUC(0-t) at 6 h [11]: 1150 ng·h/mL
- IC50 [1]: 13 nM
SMILES: CC[C@H]1[C@H](/C=C/c2ccc(-c3cccc(Cl)c3Cl)cn2)[C@@H]2[C@@H](C)OC(=O)[C@@H]2C[C@@H]1C
- inhibition in vivo at 3 mg/kg (Cynomolgus monkey [16]): 95%

- IC50 [1]: 513 nM
SMILES: CC[C@H]1[C@H](/C=C/c2ccc(-c3cc(Cl)ccc3Cl)cn2)[C@@H]2[C@@H](C)OC(=O)[C@@H]2C[C@@H]1C

SMILES: CC[C@H]1[C@H](/C=C/c2ccc(N3CCCC3)cn2)[C@@H]2[C@@H](C)OC(=O)[C@]2(O)C[C@@H]1C
- inhibition in vivo at 3 mg/kg (Cynomolgus monkey [17]): 100%

- AUC(0-t) at 24 h [10]: 1210 ng·h/mL
SMILES: CC[C@H]1[C@H](/C=C/c2ccc(-c3cccc(OC)c3)cn2)[C@@H]2[C@@H](C)OC(=O)[C@]2(O)C[C@@H]1C.Cl

- AUC(0-t) at 24 h [18]: 4280 ng·h/mL
- AUC(0-t) at 6 h [11]: 1140 ng·h/mL
- IC50 [1]: 27 nM
SMILES: CC[C@H]1[C@H](/C=C/c2ccc(-c3cccc(F)c3)cn2)[C@@H]2[C@@H](C)OC(=O)[C@]2(O)C[C@@H]1C
- inhibition in vivo at 3 mg/kg (Cynomolgus monkey [16]): 100%
- inhibition (Cynomolgus monkey [19]): Active

- AUC(0-t) at 6 h [11]: 148 ng·h/mL
- IC50 [1]: 8.6 nM
SMILES: CC[C@H]1[C@H](/C=C/c2ccc(-c3ccoc3)cn2)[C@@H]2[C@@H](C)OC(=O)[C@]2(O)C[C@@H]1C

- AUC(0-t) at 24 h [12]: 2770 ng·h/mL
SMILES: CC[C@H]1[C@H](/C=C/c2ccc(-c3cccc(C)c3)cn2)[C@@H]2[C@@H](C)OC(=O)[C@]2(O)C[C@@H]1C.Cl
- inhibition in vivo at 3 mg/kg (Cynomolgus monkey [17]): 100%

- AUC(0-t) at 6 h [11]: 3160 ng·h/mL
- IC50 [1]: 33 nM
SMILES: CC[C@H]1[C@H](/C=C/c2ccc(-c3ccccc3C)cn2)[C@@H]2[C@@H](C)OC(=O)[C@]2(O)C[C@@H]1C

- AUC(0-t) at 24 h [12]: 2720 ng·h/mL
SMILES: CC[C@H]1[C@H](/C=C/c2ccc(-c3ccccc3C)cn2)[C@@H]2[C@@H](C)OC(=O)[C@]2(O)C[C@@H]1C.Cl
- inhibition in vivo at 3 mg/kg (Cynomolgus monkey [17]): 55%

- AUC(0-t) at 24 h [12]: 4740 ng·h/mL
SMILES: CC[C@H]1[C@H](/C=C/c2ccc(-c3ccsc3)cn2)[C@@H]2[C@@H](C)OC(=O)[C@]2(O)C[C@@H]1C.Cl
- inhibition in vivo at 3 mg/kg (Cynomolgus monkey [16]): 90%
